Screening data deposited in PubChem by several laboratories.
Platelet DG rel: inhibitors of platelet dense granule secretion, primary screen, cell-based, MLPCN, human platelets. inhibition, %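 (compounds screened at 7.5 µM in platelet-rich plasma)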. 300,000 compounds, 0.22% hits. human platelet-rich plasma, SFLLRN dense granule ATP release, luminescence. AID 1663, 2009;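 active means mean replicate score, as percent of positive control, at or above 50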
SENP7 inh: SENP7 protease inhibitors, primary screen, biochemical, luminescence, uHTS | Sentrin-specific protease 7 (Homo sapiens), Q9BQF6 | recombinant SENP7, Z-RLRGG-aminoluciferin luminescence, 40 min | inhibition, % at 5 µM | 330,000 compounds, 1.5% hits | AID 434973, 2010;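 active means inhibition above about 50% at the single test dose, limit read from the data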;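 further: plate controls were DMSO with enzyme for no effect and no enzyme buffer wells for full effect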
Target sequence (Q9BQF6 706-1050 limits assumed): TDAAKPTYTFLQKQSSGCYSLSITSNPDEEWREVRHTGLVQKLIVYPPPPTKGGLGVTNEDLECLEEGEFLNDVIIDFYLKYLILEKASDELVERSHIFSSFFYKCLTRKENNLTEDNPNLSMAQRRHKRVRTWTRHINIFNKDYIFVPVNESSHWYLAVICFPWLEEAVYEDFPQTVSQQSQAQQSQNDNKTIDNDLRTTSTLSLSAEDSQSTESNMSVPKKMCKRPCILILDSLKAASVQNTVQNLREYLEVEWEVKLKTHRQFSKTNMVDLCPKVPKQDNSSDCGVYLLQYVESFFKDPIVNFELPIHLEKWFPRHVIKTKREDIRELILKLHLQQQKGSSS
SENP8 block-1: SENP8 protease inhibitors, primary screen, biochemical, luminescence. Sentrin-specific protease 8 (Homo sapiens), Q96LD8. purified SENP8, Z-RLRGG-aminoluciferin cleavage. inhibition, % at 10 µM. 330,000 compounds, 1.2% hits. AID 2540, 2010; in the data active means inhibition above about 50%
Target sequence (Q96LD8 whole entry, looked up): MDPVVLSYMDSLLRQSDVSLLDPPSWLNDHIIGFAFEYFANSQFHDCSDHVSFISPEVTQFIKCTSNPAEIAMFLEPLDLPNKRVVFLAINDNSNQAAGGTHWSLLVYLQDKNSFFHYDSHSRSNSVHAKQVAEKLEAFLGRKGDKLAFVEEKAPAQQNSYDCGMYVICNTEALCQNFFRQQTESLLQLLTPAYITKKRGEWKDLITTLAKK
SENP6 inh: SENP6 protease inhibitors, primary screen, biochemical, luminescence, uHTS | 330,000 compounds, 1.8% hits | inhibition, % at 10 µM | Sentrin-specific protease 6 (Homo sapiens), Q9GZR1 | Recombinant SENP6 catalytic domain, aminoluciferin luminescence;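 active means inhibition above about 50% at the single tested dose, limit read from the data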;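 further: plate controls were DMSO wells with enzyme for no effect and DMSO wells lacking enzyme for full effect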
SENP8 block-2: human SENP8 protease inhibitors, primary screen, biochemical, fluorescence, Nedd8 protein substrate, uHTS; recombinant SENP8; 360,000 compounds, 0.64% hits; inhibition, % at 20 µM; Sentrin-specific protease 8 (Homo sapiens), Q96LD8; in the data active means inhibition mostly above about 40%, no sharp cut-off; inactive means mostly below about 27%
SENP1 inh: human SENP1 catalytic domain inhibitors, primary screen, biochemical, FRET, uHTS. recombinant SENP1 catalytic domain, CyPet-SUMO1-YPet FRET cleavage. inhibition, % at 10 µM. 360,000 compounds, 0.21% hits. AID 624204, 2012;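 active means inhibition at least 30% at 10 µM, raw YFP signal under a set limit, fluorescence ratio 0.5 to 1.5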;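 further: 0% = enzyme with DMSO and 100% = no enzyme wells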
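Test system: hSENP1 catalytic domain, recombinant; Amount: 20 pM final SENP1 enzyme; Medium: Tris pH 8 buffer plus EDTA, NaCl, BME, BSA, NP40, catalase; Schedule: 50 min enzyme reaction, room temperature, light-protected; Technique: FRET fluorescence in CFP and YFP emission channels; Controls: no-enzyme wells low, DMSO-plus-enzyme wells high control.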
Numbers without * were called inactive. The list is not random: actives were taken first. Their share in the collection is about 2.6%.

`Cc1ccsc1-c1nc(CN2CCCC2c2ccc(F)cc2)c(C)o1` (stereo unspecified) gave Platelet DG rel 11, SENP7 inh -4, SENP8 block-1 -5, SENP6 inh 1, SENP8 block-2 -2 and SENP1 inh -3.
For O=S(=O)(Cc1ccccc1)NCCc1cccc(Cl)c1 the results were Platelet DG rel 0, SENP7 inh 1, SENP8 block-1 -1, SENP6 inh -6, SENP8 block-2 15 and SENP1 inh -2.
Screening CCC(=O)Nc1ccc2nc(C3CC3)n(Cc3ccc(C(C)(C)C)cc3)c(=O)c2c1 returned Platelet DG rel 9, SENP7 inh 91*, SENP8 block-1 71*, SENP6 inh 86*, SENP8 block-2 -17 and SENP1 inh 0.
Cc1cccc(N/N=C/c2ccc(O)c(O)c2O)c1 was read as Platelet DG rel -7, SENP7 inh 8, SENP8 block-1 28, SENP6 inh 10, SENP8 block-2 67* and SENP1 inh -1.
Screening CCCC(=O)N1CCCC1(C)C(=O)Nc1cc(C)ccc1C (stereo unspecified) returned SENP8 block-2 5 and SENP1 inh 0.
`COc1cc(OC)c(-c2c3cc(O)c(=O)cc-3oc3cc(O)c(O)cc23)cc1OC` gave SENP7 inh -6, SENP8 block-1 -7, SENP6 inh 18, SENP8 block-2 24 and SENP1 inh 88*.
For Cc1ccccc1-c1cccc([C@@H]2C[C@H]3[C@H](CON3C)CN2C(=O)CCc2ccccc2)c1 the results were SENP8 block-2 1 and SENP1 inh 2.
For O=C(Cc1nc(=O)c2ccccc2s1)Nc1ccccc1 the results were Platelet DG rel 3, SENP7 inh 92*, SENP8 block-1 2, SENP6 inh 46, SENP8 block-2 -137 and SENP1 inh -11.
Cc1cc2nc3ccc(N(C)C)cc3nc2cc1N was read as Platelet DG rel -2, SENP7 inh 16, SENP8 block-1 50, SENP6 inh 51*, SENP8 block-2 81* and SENP1 inh 72.
O=C(/C=C/c1ccc(Cl)cc1Cl)Nc1ccncc1 was read as Platelet DG rel 1, SENP7 inh 43, SENP8 block-1 56*, SENP6 inh 78*, SENP8 block-2 15 and SENP1 inh 0.
Screening COc1cccc(N2CC(C(=O)Nc3nnc(SCC(=O)Nc4ccc(NC(C)=O)cc4)s3)CC2=O)c1 (stereo unspecified) returned Platelet DG rel 16, SENP7 inh -1, SENP8 block-1 2, SENP6 inh 0, SENP8 block-2 8 and SENP1 inh -1.
O=C(COC(=O)CNS(=O)(=O)c1ccc(Cl)cc1)NC1CCCCC1 was read as SENP7 inh -5, SENP8 block-1 -7, SENP6 inh -11, SENP8 block-2 8 and SENP1 inh 3.
Screening CC1=NN(c2ccccc2)C(=O)/C1=C/c1c(O)n(-c2ccc(F)cc2)[nH]c1=O returned Platelet DG rel 20, SENP7 inh -2, SENP8 block-1 31, SENP6 inh 58*, SENP8 block-2 31 and SENP1 inh 4.
COc1ccc(-c2csc(C)n2)cc1 was read as Platelet DG rel 1, SENP7 inh 19, SENP8 block-1 -11, SENP6 inh -34, SENP8 block-2 16 and SENP1 inh 2.
Screening O=C(Cc1ccc(OCc2ccccc2)cc1)NCc1ccc2c(c1)OCO2 returned SENP8 block-2 7 and SENP1 inh 1.
O=C(Cc1ccc(Br)cc1)Nc1ncc([N+](=O)[O-])s1 was read as Platelet DG rel -20, SENP7 inh 53*, SENP8 block-1 92*, SENP6 inh 94*, SENP8 block-2 18 and SENP1 inh -49.
`CSc1nc2sc(-c3ccccc3)cc2c(=O)n1N` gave Platelet DG rel 115*, SENP7 inh 98*, SENP8 block-1 94*, SENP6 inh 95*, SENP8 block-2 -111 and SENP1 inh 0.
`CCCc1cc(C(=O)NC2CCCC2)no1` gave Platelet DG rel 85*, SENP7 inh 3, SENP8 block-1 -11, SENP6 inh 4, SENP8 block-2 7 and SENP1 inh 1.
COc1ccccc1N1CCN(/N=C/C(Cl)=C/c2ccccc2)CC1 was read as Platelet DG rel 0, SENP7 inh 45, SENP8 block-1 57*, SENP6 inh 72*, SENP8 block-2 14 and SENP1 inh 1.
`COC1=CC(=O)C=C(OC)C1=O` gave SENP8 block-2 22 and SENP1 inh -1.
Screening CCc1nnc(NC(=O)CSc2nnc(Cc3cccn3C)n2CCOC)s1 returned Platelet DG rel 52*, SENP7 inh 4, SENP8 block-1 -3, SENP6 inh 0, SENP8 block-2 4 and SENP1 inh -2.
`CCn1cc(Br)c(C(=O)Nc2ccc(C(=O)OC(C)C)cc2)n1` gave Platelet DG rel 11, SENP7 inh 6, SENP8 block-1 10, SENP6 inh 17, SENP8 block-2 4 and SENP1 inh 1.
Screening O=C(N/N=C1/C(=O)c2cccc3cccc1c23)c1ccc(Cl)cc1 returned Platelet DG rel 5, SENP7 inh -7, SENP8 block-1 -1, SENP6 inh -35, SENP8 block-2 48* and SENP1 inh 0.
COc1ccc(CN2CCN(C(=O)c3ccccc3C(=O)c3ccccc3)CC2)cc1OC was read as SENP8 block-2 -1 and SENP1 inh -1.
O=C(O)c1ccc(NC2=C(N3CCOCC3)C(=O)c3ccccc3C2=O)cc1 was read as Platelet DG rel 19, SENP7 inh 3, SENP8 block-1 12, SENP6 inh 43, SENP8 block-2 53* and SENP1 inh -60.
`Cn1c(/C(C#N)=C/c2ccncc2)nc2ccccc21` gave Platelet DG rel 8, SENP7 inh 4, SENP8 block-1 2, SENP6 inh -11, SENP8 block-2 -29 and SENP1 inh -22.
Screening COc1ccc(NC(=O)CCCNC(=O)Cn2cnc3sc4c(c3c2=O)CCCC4)c(OC)c1 returned Platelet DG rel 4, SENP7 inh 3, SENP8 block-1 0, SENP6 inh 0, SENP8 block-2 11 and SENP1 inh 1.
